The text below walks through data of ChEMBL document CHEMBL3091288, “Fluorine Scanning by Nonselective Fluorination: Enhancing Raf/MEK Inhibition while Keeping Physicochemical Properties” (ACS Med Chem Lett, 2013).

The nature of data set [1]: Oral bioavailability in rat at 10 mg/kg by LC-MS/MS analysis. The data set is classed as ADME, organism-based. Conditions: in vivo. The method, boiled down:
(§1)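 Sodium salt dosed intravenously and orally in mouse (10/20 mg/kg), rat (5.0/10 mg/kg) and monkey (2.5/5.0 mg/kg iv/po), vehicle 5% DMSO/5% Cremophor EL/15% PEG400/15% HPCD/60% water. AUC_inf from oral dosing, t1/2 from iv dosing, clearance and oral bioavailability from paired iv/po data.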

A short description of data set [2]: AUC (infinity) in BALB-nu/nu mouse at 20 mg/kg, po by LC-MS/MS analysis. The data set is classed as ADME, organism-based. Further details: time infinity, dose 20 mg/kg, route oral. Conditions: plasma. In a few lines: as §1
The test system of a further data set is Mus musculus. The data set can be described thus: Toxicity in BALB nu/nu mouse xenografted with human HCT116 cells assessed as body weight change at 0.3 mg/kg to 30 mg/kg, po qd for 11 days measured twice per week. It counts as organism-based, HCT-116. As to conditions: in vivo, 264 h. For orientation: In xenograft studies the graft and the host belong to different species.

Data set [3] is described as follows: AUC (infinity) in rat at 10 mg/kg, po by LC-MS/MS analysis. The data set is classed as ADME, organism-based. Set-up: time infinity, dose 10 mg/kg, route oral. As to conditions: plasma. In a few lines:
as §1

Data set [4] is described as follows: Oral bioavailability in cynomolgus monkey at 5 mg/kg by LC-MS/MS analysis. It counts as ADME, organism-based, Macaca fascicularis. Conditions: in vivo. The method, boiled down:
as §1

Data set [5] is described as follows: Half life in BALB-nu/nu mouse at 10 mg/kg, iv by LC-MS/MS analysis. Conditions: in vivo. The data set is classed as ADME, organism-based. Further details: dose 10 mg/kg, route intravenous. The method, boiled down:
as §1

The nature of data set [6]: Clearance in cynomolgus monkey at 2.5 mg/kg, iv and 5 mg/kg, po by LC-MS/MS analysis. The data set is classed as ADME, organism-based, Macaca fascicularis. As to conditions: in vivo. In a few lines: as §1
The test system of data set [7] is HCT-116. Put plainly: Antitumor activity against human HCT116 cells xenografted in BALB-nu/nu mouse assessed as tumor growth inhibition at 30 mg/kg, po qd for 11 days measured twice per week relative to control. It counts as functional. As to conditions: HCT-116, 264 h, read-out: TGI. The method, boiled down: (§2)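 HCT116 cells implanted subcutaneously in right flank of BALB-nu/nu mice; tumours allowed to establish before dosing. Sodium salt given orally once daily for 11 days (day 0 to day 10). Tumour size measured twice weekly; mean SD, n = 4.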

Data set [8] is described as follows: Clearance in BALB-nu/nu mouse at 10 mg/kg, iv and 20 mg/kg, po by LC-MS/MS analysis. It counts as ADME, organism-based. Conditions: in vivo. The method, boiled down:
as §1

Data set [9] is described as follows: AUC (infinity) in cynomolgus monkey at 5 mg/kg, po by LC-MS/MS analysis. The data set is classed as ADME, organism-based, Macaca fascicularis. Further details: dose 5 mg/kg, route oral, time infinity. Conditions: plasma. In a few lines: as §1
Data set [10] can be described thus: Half life in rat at 5 mg/kg, iv by LC-MS/MS analysis. As to conditions: in vivo. It counts as ADME, organism-based. Further details: dose 5 mg/kg, route intravenous. The method, boiled down: as §1
Data set [11] is described as follows: Half life in cynomolgus monkey at 2.5 mg/kg, iv by LC-MS/MS analysis. As to conditions: in vivo.
Data set [12] deals with HCT-116. The data set can be described thus: Antitumor activity against human HCT116 cells xenografted in BALB-nu/nu mouse administered orally qd for 11 days. The data set is classed as functional. Conditions: HCT-116, po, 264 h. In a few lines: as §2
Data set [13] is described as follows: Clearance in rat at 5 mg/kg, iv and 10 mg/kg, po by LC-MS/MS analysis. It counts as ADME, organism-based. Conditions: in vivo. The method, boiled down: as §1
A short description of data set [14]: Oral bioavailability in BALB-nu/nu mouse at 20 mg/kg by LC-MS/MS analysis. Conditions: in vivo. The data set is classed as ADME, organism-based. In a few lines: as §1
The nature of data set [15]: Oral bioavailability in mouse. It counts as ADME, organism-based. As to conditions: in vivo. The method, boiled down: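 Mice received the sodium salt at 10 mg/kg iv and 20 mg/kg po, in a vehicle of 5% DMSO/5% Cremophor EL/15% PEG400/15% HPCD/60% water. Bioavailability was derived from the iv and po exposure.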
The subject of another data set is Liver microsome. The data set can be described thus: Clearance in human liver microsomes at 5 uM by LC-MS/MS analysis. It counts as ADME. A general note: Liver microsomes are a subcellular fraction often used to study metabolism.
For data set [16], the system named is HCT-116. Put plainly: Antiproliferative activity against human HCT116 cells assessed as cell viability after 96 hrs by cell counting kit-8 assay. It counts as functional, cell-based. Conditions: HCT-116, 96 h.
A short description of data set [17]: Solubility of the compound in fasted state simulated intestinal fluid measured after overnight incubation by UV-HPLC analysis. The data set is classed as ADME.
Data set [18] concerns the target RAF proto-oncogene serine/threonine-protein kinase (Homo sapiens, UniProt P04049). The data set can be described thus: Inhibition of C-Raf (unknown origin) assessed as phosphorylation of MEK1 after 45 mins by TR-FRET assay.
Data set [19] can be described thus: Permeability of the compound at pH 6.5 by PAMPA. It counts as ADME. Conditions: read-out: permeability. For orientation: PAMPA measures passive passage across an artificial lipid membrane.
In data set [20] the target is Dual specificity mitogen-activated protein kinase kinase 1 (Homo sapiens, UniProt Q02750). Put plainly: Inhibition of MEK1 (unknown origin) assessed as phosphorylation of Erk2 preincubated for 30 mins followed by FAM-Erktide addition measured after 60 mins by IMAP fluorescence polarization assay.
Sequence of Dual specificity mitogen-activated protein kinase kinase 1 (Q02750 whole entry): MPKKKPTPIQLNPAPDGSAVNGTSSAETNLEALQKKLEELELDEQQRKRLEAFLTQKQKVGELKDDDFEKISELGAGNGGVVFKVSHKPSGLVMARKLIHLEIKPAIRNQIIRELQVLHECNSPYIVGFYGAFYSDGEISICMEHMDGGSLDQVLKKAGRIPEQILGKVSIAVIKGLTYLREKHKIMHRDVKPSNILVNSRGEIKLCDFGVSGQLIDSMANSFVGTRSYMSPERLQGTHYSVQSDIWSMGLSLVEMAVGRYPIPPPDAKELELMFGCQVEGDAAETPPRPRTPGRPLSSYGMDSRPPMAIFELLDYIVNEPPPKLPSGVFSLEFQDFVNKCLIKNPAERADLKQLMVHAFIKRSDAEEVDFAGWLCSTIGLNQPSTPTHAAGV

Converted amounts (≈) assume the structure as drawn.

The term bioavailability denotes the share of a dose that reaches the circulation, judged against a reference dose that is usually intravenous. A word on the AUC(0-inf): it is total exposure, with the tail of the curve extrapolated. In general, half-life refers to the time needed for the level to fall by half in the phase considered. The term ED50 denotes the dose that gives a 50% effect, or the effect in half of the subjects. As usually defined, the IC50 is the point on the concentration scale where inhibition reaches its midpoint. A word on the solubility: it is the concentration that dissolves in the medium under given conditions.

Sequence of RAF proto-oncogene serine/threonine-protein kinase (P04049 whole entry): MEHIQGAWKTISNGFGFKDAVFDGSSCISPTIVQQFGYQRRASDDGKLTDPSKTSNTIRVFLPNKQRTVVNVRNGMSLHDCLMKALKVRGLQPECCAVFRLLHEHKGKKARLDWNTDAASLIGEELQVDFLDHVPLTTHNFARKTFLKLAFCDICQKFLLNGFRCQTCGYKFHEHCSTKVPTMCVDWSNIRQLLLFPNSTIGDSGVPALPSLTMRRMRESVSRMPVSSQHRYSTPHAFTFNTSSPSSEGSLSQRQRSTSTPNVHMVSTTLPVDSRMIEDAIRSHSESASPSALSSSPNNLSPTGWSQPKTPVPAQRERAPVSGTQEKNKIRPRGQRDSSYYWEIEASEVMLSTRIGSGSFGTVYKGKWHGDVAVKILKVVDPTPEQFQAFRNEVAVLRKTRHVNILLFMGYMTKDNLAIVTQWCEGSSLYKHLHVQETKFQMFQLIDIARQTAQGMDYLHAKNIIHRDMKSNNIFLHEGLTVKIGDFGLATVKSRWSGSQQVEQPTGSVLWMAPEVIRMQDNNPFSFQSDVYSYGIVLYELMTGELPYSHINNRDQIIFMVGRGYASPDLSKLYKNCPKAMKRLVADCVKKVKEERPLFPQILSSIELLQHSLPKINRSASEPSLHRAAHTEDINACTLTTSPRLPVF

Consider `CNS(=O)(=O)[N-]c1cccc(Cc2c(C)c3ccc(Oc4ncccn4)cc3oc2=O)c1F.[Na+]`, for which the bioavailability in data set [1] turned out to be 84%; in data set [4], 59%; in data set [14], 75%. The figures for the area under the curve AUC(0-inf) in [2], in [3] and in [9] were 75 µM·h, 43 µM·h and 108 µM·h, respectively. Further, in the data set on Mus musculus, the Activity entry is reported as “Non-toxic”. The results for the half-life in data set [5], in [10] and in data set [11] were 4.8 h, 1.3 h and 2.9 h, respectively. The clearance was 0.9 mL/min/kg in data set [6], 6.8 mL/min/kg in data set [8] and 6.6 mL/min/kg in data set [13]. The inhibition in vivo at 30 mg/kg in the data set with HCT-116 [7] worked out at 119%. The same compound gave an ED50 with HCT-116 [12] of 1.4 mg/kg.
Turning to `Cc1c(Cc2cccc(NS(N)(=O)=O)c2)c(=O)oc2cc(OC(=O)N(C)C)ccc12`, the bioavailability in [15] worked out at 62%. The compound also returned a CLH in the data set with Liver microsome of 6 µL/min/mg. Further, the half-inhibitory concentration (IC50) was 95 nM with HCT-116 [16], 530 nM in data set [18] and 230 nM in data set [20]. This compound displayed a solubility in data set [17] of 32 µg/mL (≈ 74.2 µM). Besides, the Papp in data set [19] was 6 ×10⁻⁶ cm/s.
